Reference: PMC7736561 (Angewandte Chemie (International ed. in English), 2020)

Legend:
Water solubility = assay type: physicochemical; settings: in water
[1] = Self-aggregation in water by absorption spectrum; assay type: physicochemical; settings: absorption spectrum in water (Figures S7, S10)
[2] = Chemical stability of squaraine fluorophore in PBS; assay type: physicochemical; settings: pH 7.4, followed over 15 hours (Figure S11A)
Asp-N = assay: Proteolytic degradation by Asp-N endoproteinase, LCMS analysis; assay type: in vitro ADME; settings: SF8(DDDDG)2 vs linear azido-DDDDG, 2 hours
In short: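 The test compound and the linear pentapeptide comparator were each incubated separately at 10 μM with Asp-N, an endoproteinase that cleaves peptide bonds on the N-terminal side of aspartic acid residues.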

[3] = Histology staining of bone sections; parameters: species or system mouse
In short: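 Thin sections of mouse tibia were treated with a 5 μM probe solution for 30 minutes and then imaged by fluorescence microscopy. For the demineralized comparison, slices were pre-treated with EDTA before staining. A charge-balanced, net-neutral peptide probe served as the control stain.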

Substance | water solubility (Water solubility) | self-aggregation [1] | chemical stability, fluorescence profile of solution [2] | factor by which proteolytic degradation of the peptide sequence was reduced (Asp-N) | staining of demineralized bone slices ([3]; bone slices demineralized with pre-treatment of EDTA (Figure S26)) | staining of bone histology slices ([3]; thin sections of mouse tibia bone, probe 5 μM, 30 minutes)
(azido-RRRG)2 [SR(azido-RRRG)2] | soluble | unaggregated | almost completely bleached after a few hours |  |  | 
(DDDDG)2 (bicyclic or more) [SF8(DDDDG)2] | high water-solubility | no molecular self-aggregation |  | 3.8 | no staining | strongly stained the mineral segments
(azido-DDDDG)2 [SR(azido-DDDDG)2] | low solubility | formation of non-fluorescent H-aggregates |  |  |  | 
